Experimental data: ChEMBL document CHEMBL4428054, “Synthesis of Fluorescent Binaphthyl Amines That Bind c-MYC G-Quadruplex DNA and Repress c-MYC Expression” (J Med Chem, 2016)

Key:
Type in all cases: nucleic-acid assay
Quadruplex DNA [1] = experiment: Stabilization of 5'-FAM and 3'-TAMRA-labeled k-RAS G-quadruplex (unknown origin) assessed as change in melting temperature at 1 uM by FRET assay; settings: unidentified
Procedure, shortened: (§1)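 FRET melting of dual-labelled (5′-FAM/3′-TAMRA) promoter quadruplexes or duplex in 60 mM potassium cacodylate buffer, pH 7.4. ΔTm is taken against ligand-free Tm. The ligand was tested across a concentration series. Maximum measurable Tm is 93 °C.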

Quadruplex DNA [2] = experiment: Stabilization of 5'-FAM and 3'-TAMRA-labeled c-KIT1 G-quadruplex (unknown origin) assessed as change in melting temperature at 1 uM by FRET assay; settings: unidentified; procedure, shortened: as §1
dsDNA = experiment: Stabilization of 5'-FAM and 3'-TAMRA-labeled dsDNA (unknown origin) assessed as change in melting temperature at 1 uM by FRET assay; procedure, shortened: as §1
Quadruplex DNA [3] = experiment: Stabilization of 5'-FAM and 3'-TAMRA-labeled c-MYC G-quadruplex (unknown origin) assessed as change in melting temperature at 1 uM by FRET assay; settings: unidentified; procedure, shortened: as §1
Quadruplex DNA [4] = experiment: Stabilization of 5'-FAM and 3'-TAMRA-labeled c-KIT2 G-quadruplex (unknown origin) assessed as change in melting temperature at 1 uM by FRET assay; settings: unidentified; procedure, shortened: as §1

## O=C(O)c1ccc(Nc2ccc(-c3ccc(Nc4ccc(C(=O)O)cc4)c4ccccc34)c3ccccc23)cc1
Quadruplex DNA [1]
  ΔTm: 3.8 °C
Quadruplex DNA [2]
  ΔTm: 2.5 °C
dsDNA
  ΔTm: 0.5 °C
Quadruplex DNA [3]
  ΔTm: 4.5 °C
Quadruplex DNA [4]
  ΔTm: 2.8 °C
